According to article PMC6061410 (Clinical Drug Investigation, 2018):

System: healthy young and healthy elderly subjects
Assay: Safety and tolerability
Type: in vivo, human
Conditions: young
Method in brief: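 Adverse events were recorded by system organ class and preferred term in the treated set. This was 84 healthy young or elderly subjects randomised 3:1 to oral drug or placebo over 14 days, across seven ascending dose groups with a safety review before each escalation. Changes were assessed against the last pre-dose baseline measurement.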

In the case of `C[C@@H](Oc1ccc(S(C)(=O)=O)cc1C(=O)N1C[C@@H]2C[C@]2(c2cc(C(F)(F)F)on2)C1)C(F)(F)F` [BI 425809], the Gastrointestinal disorders (part 1, 25 mg QD) is reported as 3 (33.3) n (%), the “General disorders and administration site conditions” value (part 1, 25 mg QD) is reported as 0 (–) n (%) and the Headache (part 1, 25 mg QD) is reported as 3 (33.3) n (%). For the same molecule, the Infections and infestations (part 1, 25 mg QD) was 2 (22.2) n (%), the Insomnia (part 1, 25 mg QD) was 0 (–) n (%) and the “Musculoskeletal and connective tissue disorders” value (part 1, 25 mg QD) was 0 (–) n (%). For the same molecule, the Nasopharyngitis (part 1, 25 mg QD) was 2 (22.2) n (%), the Nervous system disorder (part 1, 25 mg QD) was 3 (33.3) n (%) and the Ocular discomfort (part 1, 25 mg QD) was 0 (–) n (%). The Psychiatric disorders (part 1, 25 mg QD) was 1 (11.1) n (%), the “Subjects with AEs leading to study discontinuation” value (shortened to “Subjects with AEs leading”) (part 1, 25 mg QD) was 0 (–) n (%) and the “Subjects with investigator-defined drug-related AEs” value (part 1, 25 mg QD) was 6 (66.7) n (%). The “Total with AEs” value (part 1, 25 mg QD) was 7 (77.8) n (%), the Vision blurred (part 1, 25 mg QD) was 2 (22.2) n (%) and the Dizziness (part 1, 50 mg QD) was 1 (11.1) n (%). For the same molecule, the Eye disorders (part 1, 50 mg QD) was 3 (33.3) n (%), the Gastrointestinal disorders (part 1, 50 mg QD) was 0 (–) n (%) and the “General disorders and administration site conditions” value (part 1, 50 mg QD) was 2 (22.2) n (%). For the same molecule, the Headache (part 1, 50 mg QD) was 3 (33.3) n (%), the Infections and infestations (part 1, 50 mg QD) was 1 (11.1) n (%) and the Insomnia (part 1, 50 mg QD) was 0 (–) n (%). The “Musculoskeletal and connective tissue disorders” value (part 1, 50 mg QD) was 1 (11.1) n (%), the Nasopharyngitis (part 1, 50 mg QD) was 0 (–) n (%) and the Nervous system disorder (part 1, 50 mg QD) was 3 (33.3) n (%). The Ocular discomfort (part 1, 50 mg QD) was 0 (–) n (%), the Psychiatric disorders (part 1, 50 mg QD) was 0 (–) n (%) and the “Subjects with AEs leading” value (part 1, 50 mg QD) was 0 (–) n (%). The “Subjects with investigator-defined drug-related AEs” value (part 1, 50 mg QD) was 6 (66.7) n (%), the “Total with AEs” value (part 1, 50 mg QD) was 6 (66.7) n (%) and the Vision blurred (part 1, 50 mg QD) was 1 (11.1) n (%). The Dizziness (part 1, 75 mg BID) was 2 (22.2) n (%), the Eye disorders (part 1, 75 mg BID) was 2 (22.2) n (%) and the Gastrointestinal disorders (part 1, 75 mg BID) was 0 (–) n (%). For the same molecule, the “General disorders and administration site conditions” value (part 1, 75 mg BID) was 1 (11.1) n (%), the Headache (part 1, 75 mg BID) was 0 (–) n (%) and the Infections and infestations (part 1, 75 mg BID) was 0 (–) n (%). For the same molecule, the Insomnia (part 1, 75 mg BID) was 3 (33.3) n (%), the “Musculoskeletal and connective tissue disorders” value (part 1, 75 mg BID) was 0 (–) n (%) and the Nasopharyngitis (part 1, 75 mg BID) was 0 (–) n (%). The Nervous system disorder (part 1, 75 mg BID) was 2 (22.2) n (%), the Ocular discomfort (part 1, 75 mg BID) was 2 (22.2) n (%) and the Psychiatric disorders (part 1, 75 mg BID) was 3 (33.3) n (%). For the same molecule, the “Subjects with AEs leading” value (part 1, 75 mg BID) was 0 (–) n (%), the “Subjects with investigator-defined drug-related AEs” value (part 1, 75 mg BID) was 6 (66.7) n (%) and the “Total with AEs” value (part 1, 75 mg BID) was 6 (66.7) n (%). The Vision blurred (part 1, 75 mg BID) was 0 (–) n (%), the Dizziness (part 1, 75 mg QD) was 3 (33.3) n (%) and the Eye disorders (part 1, 75 mg QD) was 0 (–) n (%). For the same molecule, the Fatigue (part 1, 75 mg QD) was 1 (11.1) n (%), the Gastrointestinal disorders (part 1, 75 mg QD) was 2 (22.2) n (%) and the “General disorders and administration site conditions” value (part 1, 75 mg QD) was 1 (11.1) n (%). For the same molecule, the Headache (part 1, 75 mg QD) was 4 (44.4) n (%), the Infections and infestations (part 1, 75 mg QD) was 1 (11.1) n (%) and the Insomnia (part 1, 75 mg QD) was 0 (–) n (%). For the same molecule, the “Musculoskeletal and connective tissue disorders” value (part 1, 75 mg QD) was 1 (11.1) n (%), the Nasopharyngitis (part 1, 75 mg QD) was 1 (11.1) n (%) and the Nervous system disorder (part 1, 75 mg QD) was 5 (55.6) n (%). For the same molecule, the Ocular discomfort (part 1, 75 mg QD) was 0 (–) n (%), the Psychiatric disorders (part 1, 75 mg QD) was 0 (–) n (%) and the “Subjects with AEs leading” value (part 1, 75 mg QD) was 0 (–) n (%). The “Subjects with investigator-defined drug-related AEs” value (part 1, 75 mg QD) was 5 (55.6) n (%), the “Total with AEs” value (part 1, 75 mg QD) was 6 (66.7) n (%) and the Vision blurred (part 1, 75 mg QD) was 0 (–) n (%). For the same molecule, the Dizziness (part 1, Total BI n = 45) was 7 (15.6) n (%), the Eye disorders (part 1, Total BI n = 45) was 7 (15.6) n (%) and the Fatigue (part 1, Total BI n = 45) was 1 (2.2) n (%). For the same molecule, the Gastrointestinal disorders (part 1, Total BI n = 45) was 5 (11.1) n (%), the “General disorders and administration site conditions” value (part 1, Total BI n = 45) was 4 (8.9) n (%) and the Headache (part 1, Total BI n = 45) was 13 (28.9) n (%). For the same molecule, the Infections and infestations (part 1, Total BI n = 45) was 5 (11.1) n (%), the Insomnia (part 1, Total BI n = 45) was 3 (6.7) n (%) and the “Musculoskeletal and connective tissue disorders” value (part 1, Total BI n = 45) was 3 (6.7) n (%). For the same molecule, the Nasopharyngitis (part 1, Total BI n = 45) was 3 (6.7) n (%), the Nervous system disorder (part 1, Total BI n = 45) was 17 (37.8) n (%) and the Ocular discomfort (part 1, Total BI n = 45) was 2 (4.4) n (%). For the same molecule, the Psychiatric disorders (part 1, Total BI n = 45) was 4 (8.9) n (%), the “Subjects with AEs leading” value (part 1, Total BI n = 45) was 0 (–) n (%) and the “Subjects with investigator-defined drug-related AEs” value (part 1, Total BI n = 45) was 27 (60.0) n (%). The “Total with AEs” value (part 1, Total BI n = 45) was 30 (66.7) n (%), the Vision blurred (part 1, Total BI n = 45) was 3 (6.7) n (%) and the Eye disorders (parts 1 and 2, BI n = 57) was 7 (12.3) n (%). The Gastrointestinal disorders (parts 1 and 2, BI n = 57) was 5 (8.8) n (%), the “General disorders and administration site conditions” value (parts 1 and 2, BI n = 57) was 4 (7.0) n (%) and the Infections and infestations (parts 1 and 2, BI n = 57) was 6 (10.5) n (%). The “Musculoskeletal and connective tissue disorders” value (parts 1 and 2, BI n = 57) was 3 (5.3) n (%), the Nervous system disorder (parts 1 and 2, BI n = 57) was 18 (31.6) n (%) and the Psychiatric disorders (parts 1 and 2, BI n = 57) was 4 (7.0) n (%). For the same molecule, the “Subjects with AEs leading” value (parts 1 and 2, BI n = 57) was 0 (–) n (%), the “Subjects with investigator-defined drug-related AEs” value (parts 1 and 2, BI n = 57) was 27 (47.4) n (%) and the “Total with AEs” value (parts 1 and 2, BI n = 57) was 32 (56.1) n (%).
